# Reference: ChEMBL document CHEMBL1126044, “Affinity of human growth hormone-releasing factor (1-29)NH2 analogues for GRF binding sites in rat adenopituitary” (J Med Chem, 1992)
# What was measured:
# [1] = biological target: T1, Growth hormone-releasing hormone receptor (Rattus norvegicus, UniProt Q02644); experiment: Compound was tested to Inhibit [125I]-Growth hormone-releasing factor in rat adenopituitary homogenates
# T1 sequence (Q02644 whole entry): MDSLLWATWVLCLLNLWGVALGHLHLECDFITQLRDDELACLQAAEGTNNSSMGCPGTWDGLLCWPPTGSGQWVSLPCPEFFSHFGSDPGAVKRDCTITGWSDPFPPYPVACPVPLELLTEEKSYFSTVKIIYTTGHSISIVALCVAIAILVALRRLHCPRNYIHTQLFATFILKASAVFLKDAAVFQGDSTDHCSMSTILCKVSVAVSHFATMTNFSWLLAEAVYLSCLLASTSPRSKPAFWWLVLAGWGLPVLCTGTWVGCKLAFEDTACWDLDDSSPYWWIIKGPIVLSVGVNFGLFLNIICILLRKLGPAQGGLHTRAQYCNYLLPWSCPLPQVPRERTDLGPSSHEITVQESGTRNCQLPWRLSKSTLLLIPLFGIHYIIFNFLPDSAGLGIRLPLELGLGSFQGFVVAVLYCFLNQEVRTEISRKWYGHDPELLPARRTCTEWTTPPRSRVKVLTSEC
# Procedure, shortened: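 Anterior pituitaries from 2-month-old male Sprague-Dawley rats homogenized in ice-cold 50 mM Tris-HCl pH 7.4 with 5 mM MgCl2, 5 mM EDTA. Homogenate (70–75 µg protein) incubated with 35–50 pM [125I-Tyr10]hGRF(1-44)NH2 and peptide at 0–1000 nM in Tris-HCl buffer pH 7.4 with 5 mM EDTA, 5 mM MgCl2, 0.42% BSA, 60 min at 23 °C. Nonspecific binding defined with 2.4 µM rGRF(1-29)NH2. Bound fraction separated by centrifugation and gamma-counted. IC50 fitted with LIGAND. Mean ± SEM of three experiments, each in duplicate or triplicate.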
# [2] = biological target: T2, Growth hormone-releasing hormone receptor (Rattus norvegicus) (UniProt Q02644); experiment: Relative affinity compared to hGRF(1-29)NH2; format: functional
# T2 sequence (whole entry): T1 sequence (Q02644 whole entry)
# Procedure, shortened: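 Radioligand competition in rat anterior pituitary homogenate using [125I-Tyr10]hGRF(1-44)NH2 at 35–50 pM and peptides at 0–1000 nM, 60 min at 23 °C. Relative affinity is the binding IC50 expressed as a percentage relative to hGRF(1-29)NH2.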
# Rattus norvegicus = organism: Rattus norvegicus; experiment: Residual concentration after 60 min incubation with pituitary homogenates, in the binding assay conditions, by quantitative HPLC method; format: functional
# Procedure, shortened: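 Peptide at 10 µM incubated with rat pituitary homogenate (150 µg protein/100 µL) in binding-assay conditions at 23 °C for 0 and 60 min. Reaction stopped with cold 50 mM phosphate pH 0.8 and centrifugation. Controls without homogenate accounted for adsorption. Remaining peptide measured by C18 HPLC (0.01% TFA/acetonitrile gradient, UV 214 nm) and peak-area integration.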
Molecule,IC50 [1],Activity [2],Residual peptide remaining after 60 min (Rattus norvegicus)
H-YADAIFTNSYRKVLGQLSARKLLQDMSR-NH2,20.3 nM,30%,–
H-YADAIFTNSYRKVLGQLSARKLLQDIMR-NH2,–,78%,100%
H-YADAIFTNSYRKLGQLSARKLLQDIMSR-NH2,> 1000 nM,–,89%
H-YADAIFTNSYRKVLGQLSARKLLDIMSR-NH2,–,12%,85%
H-YADAIFTSYRKVLGQLSARKLLQDIMSR-NH2,–,5.9%,100%
CC[C@H](C)[C@H](NC(=O)[C@H](C)NC(=O)[C@H](CC(=O)O)NC(=O)[C@H](C)NC(=O)[C@H](Cc1ccc(O)cc1)NC(=O)CCCCCN)C(=O)N[C@@H](Cc1ccccc1)C(=O)N[C@H](C(=O)N[C@@H](CC(N)=O)C(=O)N[C@@H](CO)C(=O)N[C@@H](Cc1ccc(O)cc1)C(=O)N[C@@H](CCCN=C(N)N)C(=O)N[C@@H](CCCCN)C(=O)N[C@H](C(=O)N[C@@H](CC(C)C)C(=O)NCC(=O)N[C@@H](CCC(N)=O)C(=O)N[C@@H](CC(C)C)C(=O)N[C@@H](CO)C(=O)N[C@@H](C)C(=O)N[C@@H](CCCN=C(N)N)C(=O)N[C@@H](CCCCN)C(=O)N[C@@H](CC(C)C)C(=O)N[C@@H](CC(C)C)C(=O)N[C@@H](CCC(N)=O)C(=O)N[C@@H](CC(=O)O)C(=O)N[C@H](C(=O)N[C@@H](CCSC)C(=O)N[C@@H](CO)C(=O)N[C@@H](CCCN=C(N)N)C(N)=O)[C@@H](C)CC)C(C)C)[C@@H](C)O,–,85%,–

# The next lines start with the values.
IC50 [1],Activity [2],Residual peptide remaining after 60 min (Rattus norvegicus),Molecule
836 nM,0.7%,92%,H-YADAIFTNSYRVLGQLSARKLLQDIMSR-NH2
–,4.6%,94%,H-YADAIFTNSYRKVLGQLSARKLLQDIR-NH2
9.8 nM,57%,–,H-HADAIFTSSYRRILGQLYARKLLHEIMNR-NH2
–,13%,100%,H-ADAIFTSSYRRILGQLYARKLLHEIMNR-NH2
–,32%,85%,CC[C@H](C)[C@H](NC(=O)[C@H](C)NC(=O)[C@H](CC(=O)O)NC(=O)[C@H](C)NC(=O)[C@H](Cc1ccc(O)cc1)NC(C)=O)C(=O)N[C@@H](Cc1ccccc1)C(=O)N[C@H](C(=O)N[C@@H](CC(N)=O)C(=O)N[C@@H](CO)C(=O)N[C@@H](Cc1ccc(O)cc1)C(=O)N[C@@H](CCCN=C(N)N)C(=O)N[C@@H](CCCCN)C(=O)N[C@H](C(=O)N[C@@H](CC(C)C)C(=O)NCC(=O)N[C@@H](CCC(N)=O)C(=O)N[C@@H](CC(C)C)C(=O)N[C@@H](CO)C(=O)N[C@@H](C)C(=O)N[C@@H](CCCN=C(N)N)C(=O)N[C@@H](CCCCN)C(=O)N[C@@H](CC(C)C)C(=O)N[C@@H](CC(C)C)C(=O)N[C@@H](CCC(N)=O)C(=O)N[C@@H](CC(=O)O)C(=O)N[C@H](C(=O)N[C@@H](CCSC)C(=O)N[C@@H](CO)C(=O)N[C@@H](CCCN=C(N)N)C(N)=O)[C@@H](C)CC)C(C)C)[C@@H](C)O
–,100%,81%,CC[C@H](C)[C@H](NC(=O)[C@H](C)NC(=O)[C@H](CC(=O)O)NC(=O)[C@H](C)NC(=O)[C@@H](N)Cc1ccc(O)cc1)C(=O)N[C@@H](Cc1ccccc1)C(=O)N[C@H](C(=O)N[C@@H](CC(N)=O)C(=O)N[C@@H](CO)C(=O)N[C@@H](Cc1ccc(O)cc1)C(=O)N[C@@H](CCCN=C(N)N)C(=O)N[C@@H](CCCCN)C(=O)N[C@H](C(=O)N[C@@H](CC(C)C)C(=O)NCC(=O)N[C@@H](CCC(N)=O)C(=O)N[C@@H](CC(C)C)C(=O)N[C@@H](CO)C(=O)N[C@@H](C)C(=O)N[C@@H](CCCN=C(N)N)C(=O)N[C@@H](CCCCN)C(=O)N[C@@H](CC(C)C)C(=O)N[C@@H](CC(C)C)C(=O)N[C@@H](CCC(N)=O)C(=O)N[C@@H](CC(=O)O)C(=O)N[C@H](C(=O)N[C@@H](CCSC)C(=O)N[C@@H](CO)C(=O)N[C@@H](CCCN=C(N)N)C(N)=O)[C@@H](C)CC)C(C)C)[C@@H](C)O
20.2 nM,28%,–,H-YADAIFTNSYRKVLGQLSARKLLQDIMS-NH2
1000 nM,–,88%,H-YADAIFTNSYRKVLQLSARKLLQDIMSR-NH2
